Active and inactive are the calls of the source. The calls are words filed in the database; no cut-off is given here.
Legend:
HepG2 [1] = test: Induction of apoptosis in human HepG2 cells assessed as nuclear condensation at 6 uM after 72 hrs by Giemsa staining based fluorescent microscopic method; assay type: functional, cell-based
Outline: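 HepG2 cells were seeded at 4×10^3 cells/well in 6-well plates overnight, then treated at 1.5, 3 or 6 µM for 72 h. Cells were washed in PBS, fixed in cold methanol, stained with 6% Giemsa for 5 min, rinsed with water and dried. Morphology was examined microscopically at 200×, with apoptotic cells marked in representative fields.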

HepG2 [2] = test: Induction of apoptosis in human HepG2 cells assessed as disruption of mitochondrial membrane potential by measuring mean fluorescence intensity at 2 uM after 72 hrs by Rh123 staining based flow cytometry (reference value: 26410); assay type: functional
HepG2 [3] = test: Induction of apoptosis in human HepG2 cells assessed as early apoptotic cells at 3 uM after 72 hrs by Annexin-V-FITC/propidium iodide staining based flow cytometry (reference value: 3.7%); assay type: functional
HepG2 [4] = test: Induction of apoptosis in human HepG2 cells assessed as late apoptotic cells at 2 uM after 72 hrs by Annexin-V-FITC/propidium iodide staining based flow cytometry (reference value: 2.6%); assay type: functional
HepG2 [5] = test: Induction of apoptosis in human HepG2 cells after 72 hrs by Annexin-V-FITC/propidium iodide staining based flow cytometry; assay type: functional, cell-based
HepG2 [6] = test: Induction of apoptosis in human HepG2 cells assessed as increase in intracellular calcium level by measuring mean fluorescence intensity at 4 uM after 72 hrs by Fluo-3AM dye based flow cytometry (reference value: 1992); assay type: functional
Outline: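 HepG2 cells at 1×10^5 cells/well were grown 24 h, then treated with compound for 72 h. Cells were harvested, washed in cold PBS and resuspended in HBSS containing 10 µM Fluo-3 AM for 30 min at 37 °C in the dark. Flow cytometry used 488 nm excitation; the read-out was mean fluorescence intensity against an untreated control.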

A549 = test: Antiproliferative activity against human A549 cells after 72 hrs by MTT assay; assay type: functional, cell-based; conditions: A549, 72 h
Outline: (§1)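 MTT assay. Log-phase cells were seeded at 3×10^3 cells/well and left overnight, then exposed to serial dilutions of compound (DMSO solutions) for 72 h in RPMI 1640 with 10% heat-inactivated FBS at 37 °C, 5% CO2. MTT (5 mg/mL, 20 µL) was added for 4 h at 37 °C and the formazan dissolved in DMSO. A490 was read. % inhibition = (1 − sample OD/control OD)×100; IC50 is the 50% growth-inhibition concentration. Triplicates, n = 3 independent experiments.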

HepG2 [7] = test: Induction of apoptosis in human HepG2 cells assessed as early apoptotic cells at 4 uM after 72 hrs by Annexin-V-FITC/propidium iodide staining based flow cytometry (reference value: 3.7%); assay type: functional
HepG2 [8] = test: Induction of apoptosis in human HepG2 cells assessed as disruption of mitochondrial membrane potential by measuring mean fluorescence intensity at 4 uM after 72 hrs by Rh123 staining based flow cytometry (reference value: 26410); assay type: functional
HepG2 [9] = test: Induction of apoptosis in human HepG2 cells assessed as formation of apoptotic bodies after 72 hrs by DAPI staining based fluorescent microscopic method; assay type: functional, cell-based
Outline: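 HepG2 cells were plated at 4×10^3 cells/well in six-well plates and grown 12 h, then treated at 1.5, 3 or 6 µM for 72 h. Cells were washed in PBS, fixed in 4% paraformaldehyde and stained with 1 mg/mL DAPI for 1 min in the dark. Nuclei were viewed by fluorescence microscopy at 200×.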

HepG2 [10] = test: Induction of apoptosis in human HepG2 cells assessed as viable cells at 2 uM after 72 hrs by Annexin-V-FITC/propidium iodide staining based flow cytometry (reference value: 93.2%); assay type: functional; conditions: HepG2, 72 h, read-out: Activity
HeLa = test: Antiproliferative activity against human HeLa cells after 72 hrs by MTT assay; assay type: functional, cell-based; outline: as §1

C=C(C)[C@@H]1CC[C@]2(C(=O)OCc3nc(C)c(C)nc3C)CC[C@]3(C)[C@H](CC[C@@H]4[C@@]5(C)CC[C@H](OC(=O)[C@H](C)NC(=O)CNC)C(C)(C)[C@@H]5CC[C@]43C)[C@@H]12
Activity (HepG2 [1]): Active | Flu intensity (HepG2 [2]): 6416 | Activity (HepG2 [3]): 11.3% | Activity (HepG2 [4]): 4.8% | Activity (HepG2 [5]): Dose-dependent effect | Flu intensity (HepG2 [6]): 6353 | IC50 (A549): 3.25 µM | Activity (HepG2 [7]): 29.9% | Flu intensity (HepG2 [8]): 2147 | Activity (HepG2 [9]): Dose-dependent effect | viability at 2 µM (HepG2 [10]): 88% | IC50 (HeLa): 1740 nM
